Assay results from ChEMBL document CHEMBL1129943, “5-aminocoumarans: dual inhibitors of lipid peroxidation and dopamine release with protective effects against central nervous system trauma and ischemia” (J Med Chem, 1997).

What was measured:
Type in all cases: functional
Rattus norvegicus [1] = organism: Rattus norvegicus; experiment: Inhibition of lipid peroxidation by rat liver microsomes; parameters: concentration or dose not given beside the values; conditions: dose or concentration not given here
How it was run: (§1)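 Rat liver microsomes (S-9), 0.3 mg protein in 40 mM Tris-malate pH 7.4. Peroxidation started with a 1:1 mix of FeCl2 (0.25 mM) and NADPH (3 mM), then 1 h at 37 °C. Compound in DMSO added before incubation, tested up to 1 μM final. Thiobarbituric acid method read-out. Activity relative to DMSO vehicle; IC50 from four concentrations by nonlinear regression, otherwise % inhibition at 1 μM.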

Mus musculus [2] = organism: Mus musculus; experiment: Peroral dose required to reduce by 50% the score of excitatory behavior induced by intrathecal injection of ferrous chloride in mice; conditions: central, read-out: ID50 (the source's name)
How it was run: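 Male Slc:ICR mice, 5 weeks old, 10 per dose. Compound given orally 30 min before intrathecal 5 μL of 50 mM FeCl2 in saline (between L6 and S1). Vehicle was water, or 0.5% gum arabic suspension. Behaviour scored 0–5 (biting to death) from 15 min to 1 h. ID50 from three or four doses, relative to vehicle score.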

Mus musculus [3] = organism: Mus musculus; experiment: Percentage increase of locomotor activity in mice
Mus musculus [4] = experiment: Locomotor activity was measured in mice after 1 hour administration of methamphetamine; parameters: unit not given here
Rattus norvegicus [5] = organism: Rattus norvegicus; experiment: Concentration required to reduce by 50% the amount of lipid peroxide formed in rat liver microsomes; how it was run: as §1

Structure (SMILES) | IC50 (Rattus norvegicus [5]) [nM] | inhibition (Rattus norvegicus [1]) [%] | ED50 (Mus musculus [2]) [mg/kg] | Increase (Mus musculus [3]) [%] | Locomotor activity (Mus musculus [4])
Cc1c(N)c(C)c2c(c1CN(C)C)OC(C)(C)C2 | – | 4 | > 50 | – | –
CC1(C)Cc2cc(N)ccc2O1 | – | 5 | > 100 | – | –
Cc1c(C)c2c(c(N(C)C)c1N)CC(C)(C)O2 | 550 | – | 22.3 | – | –
CCOC(=O)Nc1c(C)c(C)c2c(c1C)CC(C)(C)O2 | – | 1 | > 100 | – | –
Cc1c(C)c2c(c(C)c1N)CC(C)(CN1CCCCC1)O2 (stereo not given) | – | 18 | 11.7 | 93.7 | 2960
Cc1c(C)c2c(c(C)c1N)CC(C)(CSCCO)O2 (stereo not given) | – | 11 | > 50 | – | –
Cc1c(C)c2c(c(C)c1N)CC(C)(Cn1ccnc1)O2 (stereo not given) | – | 6 | 25 | 155.1 | 3950
CNc1c(C)c(C)c2c(c1C)CC(C)(C)O2 | – | 18 | 16.6 | 84.7 | 1229
Cc1c(C)c2c(c(C)c1N)C(C(C)C)C(C)(C)O2 (stereo not given) | 290 | – | 14 | – | –
Cc1c(C)c2c(c(C)c1N)CC(C)(CSc1nccn1C)O2 (stereo not given) | – | 11 | 37.1 | 104.2 | 2228
CCC(=O)Nc1c(C)c(C)c2c(c1C)CC(C)(C)O2 | – | 1 | > 100 | – | –
Cc1cc2c(c(C)c1N)CC(C)(C)O2 | – | 14 | 16.3 | – | –
Cc1c(C)c2c(c(C)c1N)C(c1cccnc1)C(C)(C)O2 (stereo not given) | – | 22 | 32.1 | 52.1 | 1488
Cc1c(C)c2c(c(C)c1NC=O)CC(C)(C)O2 | – | 0 | > 100 | – | –
Cc1c(N)c(C)c2c(c1CC(C)C)OC(C)(C)C2 | 140 | – | 13.3 | – | –
Cc1c(C)c2c(c(C)c1N)CC(C)(CCN1CCCCC1)O2 (stereo not given) | – | 8 | 18.4 | 206.5 | <3549

Structure (SMILES) | IC50 (Rattus norvegicus [5]) [nM] | inhibition (Rattus norvegicus [1]) [%] | ED50 (Mus musculus [2]) [mg/kg] | Increase (Mus musculus [3]) [%] | Locomotor activity (Mus musculus [4])
Cc1c(N)cc2c(c1C)OC(C)(C)C2 | – | 26 | 24.4 | – | –
Cc1ccc(S(=O)(=O)Nc2c(C)c(C)c3c(c2C)CC(C)(C)O3)cc1 | – | 3 | > 100 | – | –
Cc1c(C)c2c(c(C)c1Nc1cccnc1)CC(C)(C)O2 | – | 4 | > 50 | – | –
Cc1c(C)c2c(c(C)c1NS(C)(=O)=O)CC(C)(C)O2 | – | -1 | > 100 | – | –
Cc1c(C)c2c(c(C)c1N)CC(C)(CCN(C)C)O2 (stereo not given) | – | 4 | 19 | 115.2 | 2129
Cc1c(C)c2c(c(C)c1N)CC(C)(CN1CCN(C)CC1)O2 (stereo not given) | – | 10 | 25.3 | 181.1 | 3154
Cc1c(N)c(C)c2c(c1CN1CCCCC1)OC(C)(C)C2 | – | 3 | > 50 | – | –
Cc1c(C)c2c(c(C)c1Nc1ccc3c(c1)CC(C)(C)O3)CC(C)(C)O2 | 30 | – | > 25 | – | –
CCNc1c(C)c(C)c2c(c1C)CC(C)(C)O2 | – | 16 | 38.9 | – | –
COC(=O)/C=C\C1(C)Cc2c(C)c(N)c(C)c(C)c2O1 (stereo not given) | – | 38 | > 100 | – | –
CC(C)=Cc1c(C)c(N)c(C)c2c1OC(C)(C)C2 | 300 | – | 21.9 | – | –
CC(=O)Nc1c(C)c(C)c2c(c1C)CC(C)(C)O2 | – | -2 | > 100 | – | –
Cc1cc(N)c(C)c2c1OC(C)(C)C2 | – | 19 | 32.3 | – | –
Cc1c(C)c2c(c([N+](=O)[O-])c1N)CC(C)(C)O2 | – | 0 | > 100 | – | –
Cc1c(C)c2c(c(C)c1N)CC(C)(CSCCC(=O)O)O2 (stereo not given) | – | 0 | 43 | – | –
CCCNc1c(C)c(C)c2c(c1C)CC(C)(C)O2 | – | 24 | 51.1 | – | –

More lines, main results first:

IC50 (Rattus norvegicus [5]) [nM] | Structure (SMILES) | inhibition (Rattus norvegicus [1]) [%] | ED50 (Mus musculus [2]) [mg/kg] | Increase (Mus musculus [3]) [%] | Locomotor activity (Mus musculus [4])
280 | Cc1c(C)c2c(c(C)c1N)CC(C)(COCc1ccccc1)O2 (stereo not given) | – | 18.6 | 64 | 1657
220 | Cc1c(C)c2c(c(C)c1N)CC(C)(CSc1ccc(O)cc1)O2 (stereo not given) | – | > 50 | – | –
260 | Cc1c(C)c2c(c(C)c1N)CC(C)(CSCc1ccccc1)O2 (stereo not given) | – | 32 | 33.6 | 1099
80 | Cc1c(C)c2c(c(C)c1N)CC(C)(CNCCCCc1ccccc1)O2 (stereo not given) | – | 17 | – | –
290 | Cc1c(C)c2c(c(C)c1N)CC(C)(CNCc1ccccc1)O2 (stereo not given) | – | 9.1 | 46.1 | 1340
220 | Cc1c(C)c2c(c(C)c1N)CC(C)(CSc1ccc(F)cc1)O2 (stereo not given) | – | 17.9 | 61.8 | 1625
660 | Cc1c(C)c2c(c(C)c1N)CC(C)(C[S+]([O-])c1ccccc1)O2 (stereo not given) | – | 31.3 | – | –
290 | CCCc1ccc(C2c3c(C)c(N)c(C)c(C)c3OC2(C)C)cc1 (stereo not given) | – | > 50 | – | –
300 | Cc1ccc(C2c3c(C)c(N)c(C)c(C)c3OC2(C)C)cc1 (stereo not given) | – | > 50 | – | –
70 | Cc1c(C)c2c(c(C)c1N)CC(C)(CN1CCN(C(c3ccccc3)c3ccccc3)CC1)O2 (stereo not given) | – | > 50 | 62.8 | 1664
50 | CCCCCc1ccc(C2c3c(C)c(N)c(C)c(C)c3OC2(C)C)cc1 (stereo not given) | – | 42.2 | – | –
70 | Cc1c(C)c2c(c(C)c1N)CC(C)(CN1CCN(c3ccccc3)CC1)O2 (stereo not given) | – | 13.1 | 47.3 | 1484
270 | Cc1c(C)c2c(c(C)c1N)CC(C)(CSc1ccccc1)O2 (stereo not given) | – | 24.7 | 24.7 | <1098
410 | Cc1c(C)c2c(c(C)c1N)CC(C)(CN1CCOCC1)O2 (stereo not given) | – | 19.2 | 103.1 | 3209
70 | Cc1c(C)c2c(c(C)c1N)CC(C)(CN1CCC(c3ccccc3)CC1)O2 (stereo not given) | – | 10.4 | 1.8 | <482
300 | COCC1(C)Cc2c(C)c(N)c(C)c(C)c2O1 (stereo not given) | – | 20.1 | 76.7 | 1934

IC50 (Rattus norvegicus [5]) [nM] | Structure (SMILES) | inhibition (Rattus norvegicus [1]) [%] | ED50 (Mus musculus [2]) [mg/kg] | Increase (Mus musculus [3]) [%] | Locomotor activity (Mus musculus [4])
800 | Cc1c(C)c2c(c(C)c1N)CC(C)(CS(=O)(=O)c1ccccc1)O2 (stereo not given) | – | 36.6 | – | –
290 | Cc1c(C)c2c(c(C)c1N)C(c1ccc(C(C)C)cc1)C(C)(C)O2 (stereo not given) | – | > 50 | – | –
70 | Cc1c(C)c2c(c(C)c1N)CC(C)(CSc1nc3ccccc3s1)O2 (stereo not given) | – | 33.7 | 45.3 | 1391
280 | Cc1c(C)c2c(c(C)c1N)C(c1ccc(F)cc1)C(C)(C)O2 (stereo not given) | – | 26.7 | 181.3 | 2156
80 | Cc1c(C)c2c(c(C)c1N)CC(C)(CCc1ccc(F)cc1)O2 (stereo not given) | – | 11.5 | 80.1 | 1185
290 | Cc1c(C)c2c(c(C)c1N)CC(C)(CNCCc1ccccc1)O2 (stereo not given) | – | 14.2 | – | –
630 | Cc1c(C)c2c(c(C)c1N)CC(C)(CSc1ccncc1)O2 (stereo not given) | – | 19.9 | 10.2 | <892
280 | CCCSCC1(C)Cc2c(C)c(N)c(C)c(C)c2O1 (stereo not given) | – | 24.6 | 56.4 | 1540
290 | Cc1c(C)c2c(c(C)c1N)C(c1ccccc1)C(C)(C)O2 (stereo not given) | – | 24.8 | 77.3 | 1845
300 | Cc1c(C)c2c(c(N)c1N)CC(C)(C)O2 | – | > 50 | – | –
300 | Cc1c(C)c2c(c(C)c1Nc1ccc(Cl)cc1)CC(C)(C)O2 | – | > 50 | – | –
300 | Cc1c(C)c2c(c(C)c1N)CC(C)(CBr)O2 (stereo not given) | – | 16 | 34.5 | 1115
280 | Cc1c(C)c2c(c(C)c1Nc1ccccc1)CC(C)(C)O2 | – | > 50 | – | –
760 | Cc1c(C)c2c(c(C)c1N)CC(C)(C)O2 | – | 7.8 | 31.5 | <509
260 | Cc1c(C)c2c(c(C)c1N)CC(C)(CNc1ccccc1)O2 (stereo not given) | – | 15.7 | 70.4 | 1812
